# Screens deposited in PubChem BioAssay by Broad Institute.
# GSIS activator = GLuc luminescence reporter in INS-1E cells, primary screen for activators of glucose-dependent secretion of insulin; activation, % at 16.6 µM; hit rate 0.61% among 370,000; INS-1E GLuc reporter insulin secretion, 2-3 h;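 active = lowest replicate activation of at least 40%, so every replicate reaches that level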;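 note: 0% = median of neutral control wells and 100% = median of IBMX positive control wells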
# MLL AF4-AF9 inh = inhibitors of AF4 peptide binding to AF9, primary screen, biochemical, AlphaScreen, biotin-AF4 peptide, FLAG-AF9, single point. hit rate 0.47% among 350,000. AID 651704, 2012. inhibition, % at 10 µM. Protein AF-9 (Homo sapiens), P42568;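 active = every replicate reaching a set inhibition limit, whatever the replicate mean, cut at about 25% in these data; inconclusive = mean inhibition reaches that limit but some replicates miss it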;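 note: 0% = plate neutral control median and 100% = total signal loss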
# RAD54 branch = inhibitors of human RAD54 branch migration, primary screen, biochemical, fluorescence, single point; DNA repair and recombination protein RAD54-like (Homo sapiens), Q92698; RAD54 Holliday junction branch migration, FAM/BHQ fluorescence; inhibition, % at 10.4 µM; hit rate 0.14% among 360,000;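 active = mean normalized replicate activity at least 40 and at least half of replicates scoring 40 or more; inconclusive = only one of the two criteria met; inactive = mean below 40 and under half of replicates reaching 40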;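 note: 0% = median of neutral control wells and 100% = median of positive control wells; inhibitors cause a drop in the FAM fluorescence signal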
# RAD52 anneal inh = RAD52 DNA annealing inhibitors, primary screen, biochemical, FRET, single point, set 2; DNA repair protein RAD52 homolog (Homo sapiens), P43351; recombinant RAD52 DNA annealing, FRET fluorescence; inhibition, % at 18.7 µM; hit rate 0.46% among 360,000; AID 651710, 2012;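 active = every replicate showing at least 50% inhibition; inconclusive = mean inhibition at least 50% but not in every replicate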
# Target sequence (P43351 whole entry, looked up): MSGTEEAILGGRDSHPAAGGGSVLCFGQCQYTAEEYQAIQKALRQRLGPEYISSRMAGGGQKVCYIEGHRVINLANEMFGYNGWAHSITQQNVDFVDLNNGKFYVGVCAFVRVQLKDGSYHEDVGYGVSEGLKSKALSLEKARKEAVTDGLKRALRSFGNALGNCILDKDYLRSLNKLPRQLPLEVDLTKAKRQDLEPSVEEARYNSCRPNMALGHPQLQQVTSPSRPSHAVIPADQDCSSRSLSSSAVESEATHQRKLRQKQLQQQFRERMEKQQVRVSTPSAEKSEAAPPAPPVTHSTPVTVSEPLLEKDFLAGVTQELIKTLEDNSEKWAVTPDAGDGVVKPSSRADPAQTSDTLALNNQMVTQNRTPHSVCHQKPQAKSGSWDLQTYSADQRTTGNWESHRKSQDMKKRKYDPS
# S100A4 inh HTS = inhibitors of S100A4-myosin IIA peptide binding, primary screen, biochemical, fluorescence polarization, TAMRA-MyoIIA peptide; Protein S100-A4 (Homo sapiens), P26447; inhibition, % at 10.7 µM; hit rate 0.14% among 360,000; AID 652163, 2013;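 active = mean inhibition of at least 70% across replicates, with every replicate also reaching that level; inconclusive = mean inhibition reaches 70% but some replicates fall short; inactive = mean inhibition below 70%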
# Target sequence (P26447 whole entry, looked up): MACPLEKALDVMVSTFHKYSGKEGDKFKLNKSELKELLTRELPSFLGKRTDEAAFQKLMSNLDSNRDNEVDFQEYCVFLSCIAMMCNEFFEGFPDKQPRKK
#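 Material: human S100A4 monomer with TAMRA-labelled myosin IIA peptide; buffer or medium: HEPES pH 7.2 with CaCl2, KCl, NaCl, DTT, Triton; compound dosing: one concentration per compound; schedule: 5 min incubation before reading; benchmarks: neutral control DMSO, positive control TFP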
# * marks the source's active call; other numbers are inactive results; i = inactive; ? = inconclusive; . = no result shown; + = active, no number. Shown are actives, neighbours in structure and some others; about 1.3% of the full set was active somewhere.
SMILES,GSIS activator,MLL AF4-AF9 inh,RAD54 branch,RAD52 anneal inh,S100A4 inh HTS
CC(=O)NC(c1ccc(C)cc1)c1cc(Cl)c2cccnc2c1O (centres undefined),-7,-3,8,-5,-2
COc1ccc(C2c3ccc4ccccc4c3Oc3ncn(CCO)c(=N)c32)cc1 (centres undefined),-15,.,-1,-10,-1
NS(=O)(=O)c1ccc(NC(=S)N2CCN(c3ccc(Cl)c(Cl)c3)CC2)cc1,108*,.,-6,.,.
C[C@H]1CN([C@@H](C)CO)C(=O)c2cccc(NC(=O)Nc3ccc(F)cc3)c2O[C@@H]1CN(C)Cc1ccc(C(=O)Nc2ccccc2N)cc1,-3,-17,.,5,-13
COCC(=O)N[C@H]1CC[C@H](CC(=O)NCc2ccc(Cl)cc2)O[C@H]1CO,14,0,9,-9,2
O=C(CSc1ncnc2c1nnn2Cc1ccc(F)cc1)NC1CCCCC1,5,-1,.,-10,2
CCC(=O)Nc1cc(C(C)(C)C)ccc1C(C)=O,67*,.,.,.,.
Cc1ccc(S(=O)(=O)N[C@H]2C=C[C@@H](CC(=O)NC3CCCCC3)O[C@@H]2CO)cc1,-5,-1,3,-10,95*
CCC(=O)N1CC[C@@H]2[C@@H](CO)Nc3ccc(C#Cc4ccccc4)cc3[C@@H]21,-2,4,-22,7,-1
CC[N+]1(C)CCC(O)(/C=C/c2ccccc2)C(C(=O)/C=C/c2ccccc2)C1 (centres undefined),80*,-2,.,14,-2
COC(=O)C1=C(C)N(Cc2cccc(C(F)(F)F)c2)C(=NCc2ccc3c(c2)OCO3)NC1c1cccc(C(F)(F)F)c1 (centres undefined),.,6,.,-29,1
Cc1csc(N=Nc2ccc(N(C)C)cc2)[n+]1[O-],-27,52*,.,29,-12
Cc1ccc(S(=O)(=O)NCC[C@@H]2CC[C@H](NC(=O)Nc3cccc(F)c3)[C@H](CO)O2)cc1,-11,2,0,0,-1
O=C(c1ccccn1)N1C[C@@H]2[C@H](c3ccccc31)[C@@H](CO)N2C(=O)C1CCOCC1,4,-1,-6,-10,9
C[C@H](CO)N1C[C@H](C)[C@H](CN(C)C(=O)C2CCC2)Oc2ncc(-c3ccc(F)cc3)cc2C1=O,3,-3,15,11,1
COc1cccc(NC(=O)Nc2ccc3c(c2)C(=O)N(C)C[C@@H](OC)[C@@H](C)CN(C)[C@H](C)CO3)c1,-2,0,14,95*,1
C[C@H]1CN([C@@H](C)CO)C(=O)Cc2cc(NS(C)(=O)=O)ccc2O[C@@H]1CN(C)S(C)(=O)=O,6,-1,1,-24,0
Cc1cc(NC(=O)CCCN2C(=O)/C(=C\c3cccs3)SC2=S)no1,54*,.,1,.,.
C[C@@H]1CCCCO[C@@H](CN(C)C(=O)Nc2ccccc2)[C@H](C)CN([C@H](C)CO)C(=O)c2cc(NC(=O)c3ccncc3)ccc2O1,-13,-2,2,1,-2
COCc1ccc(C(=O)NC2CCSc3ccccc32)cc1 (centres undefined),76*,1,-1,-5,1
O=S(=O)(c1ccc(F)cc1)N1CCCCN2[C@H](C1)[C@H](c1ccc(-c3ccccc3F)cc1)[C@@H]2CO,.,-4,4,13,-6
COc1ccc(/C=N/NC(=O)c2cc(-c3ccc4c(c3)OCO4)n[nH]2)cc1OC,49*,-1,.,9,-1
COCCNc1nc(NCCCN(C)C)c2sccc2n1,66*,-1,-4,-65,1
COc1ccc(-c2nc(CCl)cs2)cc1OC,62*,0,1,0,1
Cn1c(=O)c(C(N)=S)cn(-c2ccccc2)c1=O,-7,-1,-1,2,-2
SMILES,GSIS activator,MLL AF4-AF9 inh,RAD54 branch,RAD52 anneal inh,S100A4 inh HTS
COc1ccccc1C(=O)NC(=S)Nc1ccc2[nH]c(=O)[nH]c2c1,45*,-2,3,-6,42
CCCNC(=O)N1CC2(CN(CC3CCCCC3)C2)c2c(n(C)c3cc(OC)ccc23)[C@@H]1CO,10,33*,.,22,-4
C[C@@H]1CCCCO[C@@H](CN(C)C(=O)CCC(F)(F)F)[C@H](C)CN([C@@H](C)CO)C(=O)c2cc(NC(=O)Nc3ccccc3)ccc2O1,-16,-2,7,12,-1
Cc1ccc(-n2c(SCC(=O)Nc3nccs3)nc3c(c2=O)SCC3)cc1,82*,.,-17,.,.
CC=Cc1ccc2n(c1=O)C[C@@H]1[C@@H](CO)[C@H](C(=O)NCc3ccc4c(c3)OCO4)[C@H]2N1C(=O)C1CC1 (mixture of isomers),9,2,3,55*,6
COc1ccc(CN2CC3(CCN(C(=O)C4CCC4)CC3)c3c(n(C)c4cc(OC)ccc34)[C@H]2CO)cc1,-20,.,.,.,.
CCOc1ccc(CCNC(=O)Cn2ccc3ccccc3c2=O)cc1OCC,50*,-2,.,-14,-9
COc1ccc(C#Cc2ccc([C@H]3[C@H]4CN(C(=O)Nc5ccccc5)CCCCN4[C@H]3CO)cc2)cc1,8,-8,7,-14,119*
C=CCN=C1NC(c2ccc(Cl)cc2)C(C(=O)OC)=C(C)N1Cc1cccc(C(F)(F)F)c1 (centres undefined),-11,.,.,-16,-2
COCCCNc1nc2cc(OC)c(OC)cc2c2nc(-c3ccccc3)nn12,-2,-3,39,-2,-3
O=C(Nc1ccc(F)cc1)N1CC(=O)N2[C@H](CO)[C@@H](c3ccc(C#Cc4ccccc4)cc3)[C@@H]2C1,-12,.,.,.,.
O=C(C[C@@H]1CC[C@H]2[C@@H](COC[C@H](O)CN2S(=O)(=O)c2ccc(F)cc2)O1)NCCN1CCCCC1,6,-1,6,7,-13
CCN(CC)CCNC(=O)c1cc(S(=O)(=O)N2CCc3ccccc32)cn1C,.,-3,13,-5,-2
O=C(O)C(Cc1ccc(O)cc1)N1C(=O)c2ccccc2C1=O (centres undefined),48*,6,6,-8,4
O=C(N[C@H]1CC[C@H](CCn2cc(-c3ccccc3)nn2)O[C@@H]1CO)c1cnccn1,3,0,4,-3,12
CN1/C(=C\C=C2/SC(=S)NC2=O)C(C)(C)c2ccccc21,18,7,.,i,104*
O=C(C1CCCCC1)N1CC2(C1)[C@H](c1ccccc1)[C@H](CO)N2Cc1ccccc1F,-33,-14,.,-107,47
O=C(C[C@@H]1C=C[C@H](NC(=O)C2CC2)[C@@H](CO)O1)NCC1CC1,0,-2,-1,14,1
CN(Cc1c(C(=O)N/N=C/c2ccccc2O)nnn1-c1nonc1N)C1CCCCC1,518*,-7,-2,-16,0
CCCN(C)C[C@H]1OCCCC[C@@H](C)Oc2ccc(NS(=O)(=O)c3cn(C)cn3)cc2C(=O)N([C@@H](C)CO)C[C@@H]1C,-7,-6,4,5,0
COc1ccc(NC(=O)N2CCCCN3[C@H](CO)[C@H](c4ccc(C#Cc5ccccc5)cc4)[C@H]3C2)cc1,.,8,4,95*,-3
COc1cccc(-n2c([S-])c(C(=O)Nc3ccc(S(=O)(=O)N4CCOCC4)cc3)[n+]3cc(C(N)=O)ccc23)c1,45*,-5,5,-28,-3
